# Source: publication PMC7132253 (Proceedings of the National Academy of Sciences of the …, 2020)
# Substitutions are numbered along the chain they refer to. Names may count otherwise.
# T1: WT mIL-2 (Mus musculus, UniProt P04351)
# T1 sequence (P04351 21-169): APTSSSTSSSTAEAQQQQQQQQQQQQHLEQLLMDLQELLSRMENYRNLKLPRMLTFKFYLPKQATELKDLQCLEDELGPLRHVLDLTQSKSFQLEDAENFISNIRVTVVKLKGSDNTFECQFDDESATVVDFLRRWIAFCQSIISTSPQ
# B1: JES6-1 anti-mouse IL-2 monoclonal antibody (antibody, V domains shown)
# VH: EIQLQQSGPELRRPGSSVKLSCKASGYNITDYLIHWVRHRPEHGLEWIGWIDPEDGETRYAQKFQSKATLTADTSSNAAYMQLSSLTPEDTATYFCARSLDSTYIYPFAYWGQGTLVTVSS
# VL: DIVMTQSPFSLAVSEGEMVTINCKSSQSLLSSGNQKNYLAWYQQKPGQSPKLLIYYASTGQSGVPDRFIGSGSGTDFTLTISDVQAEDLADYYCLQHYISPPTFGAGTKLELK
# B2: WT mIL-2: wild-type mouse interleukin-2 (amino acids 1-149), recombinant, expressed in E. coli (protein, UniProt P04351 21-169, looked up)
# Interleukin-2: T1 sequence (P04351 21-169)
# B3: R52A mIL-2: designed point mutant R52A of mouse IL-2 that eliminates all C-capping interactions (protein)
# chain: T1 sequence (P04351 21-169) with R52A
# How the values were obtained:
# WT mIL-2 = target: T1, WT mIL-2; assay: NMR titration with line shape analysis; assay type: binding
# Method in brief: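 Kd derived by line-shape analysis (TITAN) of fast-exchange shifts of the V129γ2 and L133δ2 methyl peaks. Errors propagated from spectral signal-to-noise.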
# [1] = test system: IL-2Rα+ mouse CTLL-2 cells; assay: STAT5 phosphorylation; assay type: cell-based; settings: IL-2Rα+ CTLL-2 cells
# [2] = target: wild-type mouse interleukin-2 (mouse, UniProt P04351); assay: ITC
# JES6-1 = assay: Isothermal titration calorimetry of mIL-2 into JES6-1; assay type: binding; settings: ITC
molecule,measurement,setting,value
COC(=O)[C@H](Cc1ccc(C#Cc2ccccc2)cc1)NC(=O)C[C@H]1CCCN(C(=N)N)C1 [Ro 26-4550],Kd,WT mIL-2,39400 ± 5500 nM
B1,effect of JES6-1 on mIL-2-mediated STAT5 activation,[1],fivefold reduced
same,Kd,[2],2 nM
same,dH,[2],12.7 kcal⋅mol^−1
B2,Kd,"JES6-1; 20 °C, 20 mM phosphate pH 7.2, 150 mM NaCl",2 nM
B3,effect of JES6-1 on mIL-2-mediated STAT5 activation,[1],independent of JES6-1
same,decrease in binding affinity relative to WT mIL-2,JES6-1,"1,000 fold"
